# Casp6 inh = blocks human caspase-6 cleavage activity | inhibition, % at 12.5 µM | AID 686996 | actives 0.53% (n = 350,000) | purified caspase-6, Z-VEID-R110 cleavage fluorescence | P55212;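 active = mean inhibition across replicates at least about 35%, with every replicate also reaching that limit, limit read from the data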;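 also: 0% = median of neutral control wells and 100% = no fluorescence left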
# Target sequence (P55212 24-179 limits assumed): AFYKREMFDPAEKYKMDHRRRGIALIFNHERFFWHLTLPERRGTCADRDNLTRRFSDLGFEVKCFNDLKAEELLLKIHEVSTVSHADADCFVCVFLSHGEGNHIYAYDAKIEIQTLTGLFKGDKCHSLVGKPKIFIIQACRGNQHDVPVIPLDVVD
# Target sequence (P55212 194-293 limits assumed): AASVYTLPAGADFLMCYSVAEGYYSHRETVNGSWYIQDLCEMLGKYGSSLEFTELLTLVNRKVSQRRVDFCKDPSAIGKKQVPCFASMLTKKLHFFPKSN
# ERAP1 HTS inh = ERAP1 (human) enzyme inhibition | Q9NZ08 | recombinant ERAP1, Leu-AMC fluorescence, 60 min | inhibition, % at 10.7 µM | actives 0.15% (n = 340,000) | AID 652197;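 active = mean replicate inhibition of at least 30%, or all replicates individually reaching that 30% level; inactive = mean below 30% and not every replicate reaching it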;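 also: 0% = neutral control wells and 100% = L-leucinethiol positive control wells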
# S100A4 MyoIIA = blocks human S100A4 binding to myosin IIA peptide. P26447. S100A4/TAMRA-MyoIIA peptide fluorescence polarization. inhibition, % at 10.7 µM. actives 0.14% (n = 360,000);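 active = mean inhibition of at least 70% across replicates, with every replicate also reaching that level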
# Target sequence (P26447 whole entry, looked up): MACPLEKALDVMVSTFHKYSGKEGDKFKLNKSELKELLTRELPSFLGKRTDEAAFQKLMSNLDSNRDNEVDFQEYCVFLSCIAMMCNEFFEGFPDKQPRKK
#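 Assay system: human S100A4 monomer with TAMRA-labelled myosin IIA peptide / Buffer or medium: Calcium-containing HEPES buffer, pH 7.2 / Reagent: TAMRA-labelled myosin IIA heavy-chain peptide probe, 5 nM / Compound: one dose per compound / Timing: polarization read 5 min after assay mix addition, stable 5–60 min / Benchmarks: neutral control DMSO, positive control TFP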
# rRNA inh HTS = inhibits bacterial ribosomal RNA function over humanized ribosomes; E. coli WT GFP vs humanized-ribosome RFP mutants, fluorescence, 24 h; hits give low values; DMSO median 0, no signal -100; AID 720706; GFP signal change (wild-type ribosome), % (concentration not given with the values); actives 1.6% (n = 350,000);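 active = significant combined selectivity score with lowered wild-type GFP, culture density cut under 30%, mutant RFP and density less affected; inactive = any of these conditions unmet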
# PGC1a acetyl inh = lowers PGC1a acetylation signal in U2OS cells | AlphaScreen anti-acetyl-lysine; with virally co-expressed GCN5 acetyltransferase | inhibition, % at 15.6 µM | actives 0.17% (n = 350,000);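 active = every replicate shows inhibition of at least 40%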;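 also: 0% = neutral control wells and 100% = positive control wells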
# ARNT TACC3 PPI = disrupts binding between human ARNT and TACC3. AID 623870. actives 0.66% (n = 390,000). Q9Y6A5. inhibition, % at 9.99 µM. AlphaScreen His-ARNT PAS-B/GST-TACC3 binding, luminescence; TACC3 fragment carries E629A point mutation;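 active = mean inhibition of replicates at least 50% and at least half of replicates each reaching 50%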;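 also: 0% = complete ARNT plus TACC3 wells and 100% = ARNT alone without TACC3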
# * = called active by the depositor; . = not tested or not shown; ! = not active in a repeat. In the library only some 2.4% were active in any assay of this set; here they are far more common.
SMILES,Casp6 inh,ERAP1 HTS inh,S100A4 MyoIIA,rRNA inh HTS,PGC1a acetyl inh,ARNT TACC3 PPI
CC(C)CC#Cc1ccc([C@H]2[C@@H](CO)N3C(=O)CN(C(=O)Nc4ccc(F)cc4)C[C@@H]23)cc1,0.0,1.2,-4.5,-39.5,9.5,.
CC(=O)c1ccc(N(C)C)cc1,.,.,.,.,3.5,-9.2
C[C@H](CO)N1C[C@H](C)[C@@H](CN(C)C(=O)C2CCCCC2)Oc2cc(-c3ccc(F)cc3)ccc2S1(=O)=O,1.1,0.9,-37.6,-9.4,7.8,2.7
O=C(CSc1ncc(-c2ccccc2)[nH]1)Nc1ccccc1,1.7,-0.5,-2.6,-32.2*,-13.7,13.7
COC(=O)Cc1[nH]n(-c2nc3ccccc3s2)c(=O)c1C(C)=Nc1ccc(C)cc1,2.8,-1.0,-15.1,-25.9*,8.5,4.5
CN1C(=O)C(c2cn(C)c3ccccc23)(c2cn(C)c3ccccc23)c2cc(Br)ccc21,-1.5,-0.6,-4.9,7.8,.,.
Cc1ccc(S(=O)(=O)N(Cc2ccccc2)C(C)C)cc1,-0.6,.,-1.3,-23.6,-5.0,-5.8
CCN1C(=O)/C(=C2\SC(=S)N(NC(=O)c3ccccc3O)C2=O)c2ccccc21,-1.3,3.3,-5.5,3.0,.,64.6*
NS(=O)(=O)c1ccc(N=Nc2c[nH]c(=O)c(O)c2)cc1,88.7*,10.9,-3.5,-5.5,33.9,51.9*
COCc1cc(CN2CCCC2)c(O)c2ncccc12,.,.,.,.,2.8,60.0*
CN1c2ccc(Br)cc2[C@@H]2[C@@H](CCN2C(=O)C2CCOCC2)[C@@H]1CO,1.7,0.2,1.0,1.6,-4.8,-11.2
CCOC(=O)[C@]12CCC=C1N(Cc1ccccc1)C(=O)[C@H](CC(=O)NCCC(C)C)C2,-1.8,.,13.2,-23.5*,.,.
COCCCNC(=S)N/N=C/c1ccccc1O,-2.3,.,-2.4,3.0,-2.7,63.6*
CN(C)C(=O)c1cccc(-c2ccc([C@H]3[C@H]4CN(S(C)(=O)=O)CCCCN4[C@H]3CO)cc2)c1,-1.7,0.3,-0.1,0.9,-2.1,-10.2
O=C1C(Cl)=C(NCCc2ccccc2)C(=O)c2ccccc21,43.9*,0.4,4.2,-37.2*,4.0,41.1
Cc1ccc(Cn2nnc3c(=O)n(CC(=O)OCc4ccccc4)cnc32)cc1,0.3,-3.9,2.9,-1.1,2.8,-2.1
COc1cc(-c2cc3nc(NCCc4ccc(S(N)(=O)=O)cc4)ccn3n2)cc(OC)c1OC,0.1,-2.2,-3.3,-18.0,.,.
Cc1cc(N/N=C/c2ccccc2F)nc(NCc2ccccc2)n1,7.3,-1.8,0.2,-29.6*,.,6.6
COCCNC(=O)C[C@@H]1C[C@H]2c3cc(NC(=O)Nc4ccc(C(F)(F)F)cc4)ccc3O[C@H]2[C@H](CO)O1,3.1,-3.5,4.7,-8.1,1.3,30.0
Cc1ccc(S(=O)(=O)NCC[C@H]2CC[C@@H](NC(=O)c3cnccn3)[C@@H](CO)O2)cc1,-1.6,5.9,-3.8,-1.2,15.9,0.2
Cc1cc(N/N=C/c2ccccc2)nc(NCc2ccccc2)n1,0.1,-2.7,-4.5,-35.2*,.,9.9
Cc1sc(NC(=O)CSc2n[nH]c(N)n2)c(C#N)c1C,40.2*,2.2,-8.1,-8.9,-11.4,5.9
CCOc1cc2c(cc1OC)C(c1cccc([N+](=O)[O-])c1)NCC2 (stereo not drawn),42.3*,-0.3,0.9,10.7,.,-17.8
O=C(Nc1ccc(C(F)(F)F)cc1)N1C[C@@H]2N[C@H](C1)C2c1ccc(-c2cccc(F)c2)cc1 (stereo partly drawn),2.9,-3.6,-3.2,-58.5,62.5*!,.
CCOc1ccccc1N(C(=O)Nc1cccc(Cl)c1)C1=NC(C)CS1 (stereo not drawn),2.7,3.2,6.1,-39.1,1.9,.
SMILES,Casp6 inh,ERAP1 HTS inh,S100A4 MyoIIA,rRNA inh HTS,PGC1a acetyl inh,ARNT TACC3 PPI
COc1cc(/C=C/C(=O)OCC(=O)NC(C)c2ccccc2)cc(OC)c1OC (stereo not drawn),0.6,1.9,2.4,-13.3*,11.4,-3.4
CCC(=O)N1C[C@H](O)COC[C@H]2O[C@H](CC(=O)NCc3cc(F)cc(F)c3)CC[C@@H]21,-11.4,-0.4,88.4*,5.2,14.8,-7.3
Cc1ccc(C(=O)Nc2sc3c(c2C(=O)O)CCCCC3)o1,.,.,.,.,6.5,-28.5
Cc1noc(C)c1NC(=O)Nc1ccc2c(c1)C(=O)N([C@H](C)CO)C[C@@H](C)[C@H](CN(C)CC1CCCCC1)OCCCC[C@@H](C)O2,2.3,0.0,-10.8,0.7,14.7,0.9
COc1ccc(OCC(O)CN(CC(O)COc2ccc(OC)cc2)c2cccc(O)c2)cc1 (stereo not drawn),3.4,-3.1,-2.0,-30.1*,-4.0,7.5
O=C(Nc1ccc(NC(=O)c2ccco2)cc1)c1ccco1,-0.7,-0.7,4.9,4.4,.,-10.4
O=C(C[C@@H]1C[C@H]2c3cc(NC(=O)CC4CC4)ccc3O[C@H]2[C@H](CO)O1)NCc1cccc(F)c1,-5.6,3.4,5.5,-3.0,11.8,-2.9
Cc1cc(/C=C2\C(=N)N3N=C(C(C)C)SC3=NC2=O)c(C)n1Cc1ccccc1,1.3,.,-0.3,-14.6,48.5*,-5.9
O=C(N/N=C/c1ccncc1)c1ccc(-n2cccc2)cc1,-0.2,2.1,-0.7,4.9,-2.1,-1.4
O=C(/C=C/c1ccc([N+](=O)[O-])cc1)NCCc1ccccc1,-0.6,-1.2,-17.8,3.6,.,-4.2
C=C1CC[C@@H]2[C@](C)(CO)[C@H](O)CC[C@@]2(C)[C@@H]1/C=C/C1=CCOC1=O,2.4,-2.8,-2.0,-23.1*,1.6,-1.9
C[C@@H]1CN([C@@H](C)CO)S(=O)(=O)c2ccc(C3=CCCCC3)cc2O[C@H]1CN(C)CC1CC1,.,.,.,0.4,-12.7,.
Cc1ccc(S(=O)(=O)N[C@H]2C=C[C@@H](CC(=O)NCCc3ccncc3)O[C@H]2CO)cc1,-1.5,1.0,3.2,2.5,-3.8,.
O=C1C2CCCN2C(=O)N1CCCCN1CCN(c2cccc(Cl)c2)CC1 (stereo not drawn),.,.,.,.,.,-5.7
CCOC(=O)/C(C)=N/Nc1nc(-c2ccc(NC(C)=O)cc2)cs1,4.4,3.6,-9.4,-26.9*,-4.8,.
CCCC#Cc1cnc2c(c1)C(=O)N([C@@H](C)CO)C[C@H](C)[C@@H](CN(C)C(=O)c1ccc3c(c1)OCO3)O2,-0.2,-2.6,-5.6,3.6,19.7,-4.2
C[C@H](CO)N1C[C@H](C)[C@@H](CN(C)C(=O)Cc2ccccc2)Oc2ncc(-c3ccccc3)cc2C1=O,0.3,2.6,-22.7,-3.6,-2.8,-1.7
C[C@H]1CCCCO[C@H](CN(C)S(=O)(=O)c2cn(C)cn2)[C@@H](C)CN([C@@H](C)CO)C(=O)c2cc(NC(=O)NC3CCCCC3)ccc2O1,-1.2,-3.7,39.1,2.2,-4.7,-3.5
CC1=NN(c2ccc(Cl)c(C(=O)O)c2)C(=O)/C1=C\c1ccc(-c2ccc(C(=O)O)cc2)o1,54.1*,-3.1,-10.3,12.1,.,3.2
Cc1ccc(C)n1-c1sc2c(c1C(=O)O)CCCC2,51.9*,-3.0,-11.5,9.4,4.0,2.5
Cc1cccc(NS(=O)(=O)c2ccc3[nH]c(=O)cc(C(=O)O)c3c2)c1,11.5,-7.0,5.3,-14.5*,.,-0.4
